Eight compounds from ChEMBL document CHEMBL4229550, “An antimycobacterial pleuromutilin analogue effective against dormant bacilli” (Bioorg Med Chem, 2018) can be followed below.

Values after ≈ are worked out from the molar mass of the structure shown.

Test [1] concerns Mycobacterium tuberculosis. Briefly: Antibacterial activity against non-replicating Mycobacterium tuberculosis H37Rv harboring pFCA-luxAB preincubated for 10 days under anaerobic condition followed by incubation under ambient gaseous condition for 28 hrs by LORA. The test is classed as functional. An outline of the steps:
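Mtb H37Rv is electroporated with pFCA-luxAB and diluted in 7H12 broth to A570 0.03–0.05 (3,000–7,000 RLU per 100 µL). Cells are added to two-fold serial dilutions and held anaerobic (O2 <0.16%; 10% H2, 5% CO2, 85% N2) for 10 days. A 28 h recovery in 5% CO2 air follows, then luminescence is read.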

In test [2] the test system is Mycobacterium tuberculosis. Briefly: Selectivity ratio of MIC for antibacterial activity against non-replicating Mycobacterium tuberculosis H37Rv harboring pFCA-luxAB to MIC100 for antibacterial activity against replicating Mycobacterium tuberculosis H37Rv. The test is classed as functional.

In the case of `C=C[C@]1(C)C[C@@H](OC(=O)CSC(C)(C)CNC(=O)[C@H](N)CC(C)C)[C@]2(C)[C@H](C)CC[C@]3(CC[C@@H](O)[C@H]32)[C@@H](C)[C@@H]1O`, the MIC (as a rule, the smallest concentration in the dilution series that meets the test's criterion for growth inhibition) in test [1] is 3.46 mg/L (≈ 5.96 µM). Besides, in test [2], the selectivity ratio came to 1.13.

`C=C[C@]1(C)C[C@@H](OC(=O)CSC(C)(C)CNC(=O)[C@H](N)CC(C)C)[C@]2(C)[C@H](C)CC[C@]3(CCC(=O)[C@H]32)[C@@H](C)[C@@H]1O` returned an MIC in test [1] of 1.98 mg/L (≈ 3.42 µM). Further, the selectivity ratio in test [2] came to 1.27.

In turn, `CC[C@]1(C)C[C@@H](OC(=O)CSC(C)(C)CNC(=O)[C@H](N)CC(C)C)[C@]2(C)[C@H](C)CC[C@]3(CC[C@@H](O)[C@H]32)[C@@H](C)[C@@H]1O` came in with an MIC in test [1] of 1.2 mg/L (≈ 2.06 µM). Further, the selectivity ratio in test [2] was 1.45.

Regarding `CC[C@]1(C)C[C@@H](OC(=O)CSC(C)(C)CNC(=O)[C@H](N)CC(C)C)[C@]2(C)[C@H](C)CC[C@]3(CCC(=O)[C@H]32)[C@@H](C)[C@@H]1O`, the MIC in test [1] is 1.04 mg/L (≈ 1.79 µM). Besides, the selectivity ratio in test [2] is given as 1.33.

As for `CC[C@@H](CO)NCCN[C@@H](CC)CO` [ETHAMBUTOL], the MIC in test [1] was > 100 mg/L. Further, the selectivity ratio in test [2] is >128.

As to `NNC(=O)c1ccncc1` [ISONIAZID], the MIC in test [1] is > 100 mg/L. Besides, the selectivity ratio in test [2] is reported as >2500.

As to `CC(=O)NC[C@H]1CN(c2ccc(N3CCOCC3)c(F)c2)C(=O)O1` [LINEZOLID], in test [1], the minimum inhibitory concentration (MIC) came out at 0.63 mg/L (≈ 1.87 µM). In test [2], the selectivity ratio was determined as 1.05.

For `C=C[C@]1(C)C[C@@H](OC(=O)CSC(C)(C)CNC(=O)[C@H](N)C(C)C)[C@]2(C)[C@H](C)CC[C@]3(CCC(=O)[C@H]32)[C@@H](C)[C@@H]1O` [VALNEMULIN], in test [1], inhibition of growth (MIC) required 3.56 mg/L (≈ 6.3 µM). The selectivity ratio in test [2] came to 1.14.
